Keap1 Nrf2 FP: Keap1-Nrf2 (human) interaction inhibition; Q14145; Keap1 Kelch-Nrf2 peptide fluorescence polarization, 1536-well; inhibition, % at 9.4 µM; 340,000 tested, 0.15% active; in the data active = inhibition above about 12%;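 note: human Keap1 Kelch domain with fluorescein labeled Nrf2 9mer peptide probe; 0% = neutral control wells and 100% = peptide positive control; higher means more block of Keap1 binding to Nrf2 peptide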
Target sequence (Q14145 whole entry, looked up, the tested form may be a part): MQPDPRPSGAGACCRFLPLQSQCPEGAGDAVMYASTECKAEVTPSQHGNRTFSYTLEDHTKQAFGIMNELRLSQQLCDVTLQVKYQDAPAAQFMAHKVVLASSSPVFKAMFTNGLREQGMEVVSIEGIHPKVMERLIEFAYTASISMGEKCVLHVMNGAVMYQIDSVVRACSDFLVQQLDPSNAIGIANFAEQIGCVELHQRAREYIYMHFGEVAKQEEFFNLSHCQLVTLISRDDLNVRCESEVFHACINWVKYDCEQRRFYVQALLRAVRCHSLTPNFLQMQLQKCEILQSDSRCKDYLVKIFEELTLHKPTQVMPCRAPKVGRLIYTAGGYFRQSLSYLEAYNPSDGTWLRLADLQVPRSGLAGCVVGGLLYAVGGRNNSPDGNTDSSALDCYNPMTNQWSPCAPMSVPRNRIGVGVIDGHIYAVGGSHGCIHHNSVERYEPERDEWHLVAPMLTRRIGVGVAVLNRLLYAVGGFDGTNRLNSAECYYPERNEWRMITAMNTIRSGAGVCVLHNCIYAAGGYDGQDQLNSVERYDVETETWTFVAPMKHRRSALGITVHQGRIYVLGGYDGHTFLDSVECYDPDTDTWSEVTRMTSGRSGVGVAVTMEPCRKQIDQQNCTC
A3G deaminase: APOBEC3G (human) deaminase inhibition | Q9HC16 | recombinant A3G, ssDNA deamination FAM/TAMRA fluorescence | inhibition, % at 20 µM | 330,000 tested, 0.28% active | AID 493012;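 active = inhibition of at least 40% at 20 µM, with no more than 30% in the related APOBEC3A deaminase screen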;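 note: plate controls were DMSO wells with A3G for no effect and wells lacking A3G enzyme for full effect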
CAL PDZ FP-1: blocks peptide binding to the human CAL PDZ domain | Q9HD26 | purified CAL PDZ, TMR-peptide fluorescence polarization, 1 h | inhibition, % at 24.9 µM | 300,000 tested, 0.92% active | AID 602252;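 active = mean inhibition of at least 30% with at least half of replicates also reaching 30%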;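 note: 0% = DMSO neutral control and 100% = excess unlabeled competitor peptide PRC23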
LANA DNA inh: blocks KSHV LANA C-terminal domain binding to DNA; AID 504423; inhibition, % at 9 µM; 340,000 tested, 0.078% active; MBP-C-LANA/FAM-LBS DNA binding, fluorescence polarization;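 active = highest replicate inhibition at or above 60% at 9 µM, even if other replicates fall short; inactive = all replicates below 60% inhibition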;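 note: 0% = neutral control wells and 100% = 4 µM acridine orange control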
A3A deaminase: inhibitors of human APOBEC3A DNA deaminase. P31941. recombinant A3A, FAM/TAMRA ssDNA deamination fluorescence. inhibition, % at 20 µM. 330,000 tested, 0.41% active;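 active = at least 40% inhibition at 20 µM here, with at most 30% in a related deaminase screen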;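 note: plate controls were A3A with DMSO for no effect and wells lacking A3A enzyme for full effect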
CAL PDZ FP-2: human CAL PDZ-peptide interaction inhibition | Q9HD26 | purified CAL PDZ, TMR-peptide fluorescence polarization, 1 h | inhibition, % at 20 µM | 330,000 tested, 0.02% active;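 active = highest replicate inhibition of at least 40%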;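 note: plate controls were DMSO neutral control wells for no effect and unlabeled competitor peptide control wells for full effect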
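Material: tagged CAL PDZ domain; buffer or medium: 25 mM sodium phosphate pH 7.4, 150 mM NaCl, TCEP, IgG, Thesit; compound dosing: single point, 20 µM; schedule: 1 h incubation at room temperature before polarization reading; measured by: FP readout, S and P plane fluorescence; read-out basis: percent inhibition from loss of millipolarization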
Keap1 TSA: binders of human Keap1 Kelch domain | shares compounds with Keap1 Nrf2 FP | Keap1 Kelch thermal shift, delta Tm; active compounds read high | max delta Tm, degrees C | 400 tested, 8% active | AID 651823; in the data active = max delta Tm above about 0.48 degrees C
Dye-only ctr: shifts Sypro Orange melt without protein, a false positive. shares compounds with Keap1 Nrf2 FP. AID 651858. delta Tm, degrees C (test concentration not listed). 140 tested, under 10 active. Sypro Orange dye-only thermal melt, no protein, delta Tm; top dose 26 µM;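 active = at highest dose tested, delta Tm positive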
* hit, by the source's call; · = no result given; + = active, no number. Rows were chosen to be rich in hits. Some 1.7% of all compounds tested hit in one or more screens of this group.

SMILES	Keap1 Nrf2 FP	A3G deaminase	CAL PDZ FP-1	LANA DNA inh	A3A deaminase	CAL PDZ FP-2	Keap1 TSA	others
COc1ccc(-c2nc(N)nc(C)c2Oc2ccccc2Br)c(O)c1	-0.8	1.6	-1.8	1.9	0.1	-0.4	·
CCOC(=O)c1c(C)oc2c1c(C=NCCO)c(O)c1ccccc12	22.6*	·	2.0	7.8	·	1.2	-0.18	Dye-only ctr=-28.7
COc1cccc2c1C(=O)c1c(O)c3c(c(O)c1C2=O)CC(O)(C(C)=O)CC3OC1CC(N(C)C)C(O)C(C)O1 (centres undefined)	+	·	10.6	117.3*	·	15.7	-0.12
COc1ccccc1OCc1nnc(SCC(=O)Nc2nnc(C3CC3)s2)n1C	1.6	-1.6	-1.1	1.0	5.2	-1.5	·
CC(=O)Nc1ccc(S(=O)(=O)Nc2nc3ccccc3nc2Nc2cccc(O)c2)cc1	-3.6	-6.3	-3.0	0.8	-5.8	-1.8	·

Screens as filed in PubChem.
